From ChEMBL document CHEMBL1671665, “Effect of beta-1,6-glucan inhibitors on the invasion process of Candida albicans: potential mechanism of their in vivo efficacy” (Antimicrob Agents Chemother, 2009)
≈ marks a conversion by molar mass, not a printed value. Calls of active or inactive are those of the source. The rule behind the calls is not given here.

Legend:
Candida albicans [1] = test: Antifungal activity against Candida albicans ATCC 24433 by microdilution method; type: functional
Summary of the method: (§1)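 Broth microdilution per NCCLS M27-A2 in MOPS-buffered RPMI with Alamar Blue, incubated at 30°C. Starting inoculum 1 × 10³ to 3 × 10⁴ cells/ml. End point MIC-2: 50% reduction in A570 against drug-free control. Duplicate runs, repeated on another day if they disagreed.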

Candida albicans [2] = test: Antifungal activity against Candida albicans ATCC 90028 by microdilution method; type: functional; summary of the method: as §1
Nakaseomyces glabratus [3] = test: Antifungal activity against Candida glabrata ATCC 48435 by microdilution method; type: functional; summary of the method: as §1
Pichia kudriavzevii [4] = test: Antifungal activity against Candida krusei ATCC 44507 by microdilution method; type: functional; summary of the method: as §1
Candida albicans [5] = test: Antifungal activity against Candida albicans ATCC 24433 in RPMI media by microdilution method; type: functional; summary of the method: as §1
Candida albicans [6] = test: Antifungal activity against Candida albicans ATCC 24433 in MEM media by microdilution method; type: functional
Summary of the method: (§2)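 Broth microdilution per NCCLS at 30°C, inoculum 1 × 10³ to 3 × 10⁴ cells/ml. Medium was MEM, SDB, YNB, Spider or Lee's, all without Alamar Blue. End point MIC-2: 50% drop in OD600 against drug-free control. RPMI run used MOPS-buffered RPMI with Alamar Blue read at 570 nm. Duplicates.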

Candida albicans [7] = test: Antifungal activity against Candida albicans ATCC 24433 in SDB media by microdilution method; type: functional; summary of the method: as §2
Candida albicans [8] = test: Antifungal activity against Candida albicans ATCC 24433 in YNB media by microdilution method; type: functional; summary of the method: as §2
Candida albicans [9] = test: Antifungal activity against Candida albicans ATCC 24433 in Lee's media by microdilution method; type: functional; summary of the method: as §2
Candida albicans [10] = test: Antifungal activity against Candida albicans ATCC 24433 in Spider media by microdilution method; type: functional; summary of the method: as §2
[11] = Cmax in Slc::ddY mouse at 10 mg/kg, po tid administered 1 hr post infection for 1 day; type: ADME, organism-based; design: dose 10 mg/kg, route oral; conditions: in vivo
[12] = Half life in Slc::ddY mouse at 10 mg/kg, po tid administered 1 hr post infection for 1 day; type: ADME, organism-based; design: dose 10 mg/kg, route oral; conditions: in vivo
Nakaseomyces glabratus [13] = test: Antifungal activity against Candida glabrata ATCC 48435 infected in Slc::ddY mouse assessed as survival rate at 3.3 mg/kg, po tid administered 1 hr post infection for 1 day measured on day 14; type: functional
Summary of the method: (§3)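 Five-week-old female Slc:ddY mice, made neutropenic with cyclophosphamide 200 mg/kg ip 4 days before and 1 day after infection. SDA-grown cells in 0.1% Tween 80 saline were injected into the tail vein: C. albicans 2.6 × 10⁴ cells, C. glabrata 2.4 × 10⁸ cells. Oral dosing at 1, 4 and 7 h post-infection. Controls got 5% glucose with 1% lactic acid. 10 mice/group; mortality followed 14 or 30 days.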

Nakaseomyces glabratus [14] = test: Antifungal activity against Candida glabrata ATCC 48435 infected in Slc::ddY mouse assessed as survival rate at 10 mg/kg, po tid administered 1 hr post infection for 1 day measured on day 14; type: functional; summary of the method: as §3
Candida albicans [15] = test: Inhibition of beta-1.6-glucan synthesis in Candida albicans ATCC 90028 assessed as [14C] glucose incorporation after 3 hrs; type: functional, organism-based
Summary of the method: (§4)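 Exponential cells suspended in RPMI 1640 (A595 about 0.6) with drug and [14C]glucose, 3 h at 30°C with occasional shaking. Cells extracted with 3% NaOH at 80°C for 1 h; mannan precipitated with Fehling's reagent. Insoluble fraction digested overnight with Zymolyase to separate β-1,6-glucan. Percent change in incorporated radioactivity against control.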

Nakaseomyces glabratus [16] = test: Inhibition of beta-1.6-glucan synthesis in Candida glabrata ATCC 48435 assessed as [14C] glucose incorporation after 3 hrs; type: functional, organism-based; summary of the method: as §4
Pichia kudriavzevii [17] = test: Inhibition of beta-1.6-glucan synthesis in Candida krusei ATCC 44507 assessed as [14C] glucose incorporation after 3 hrs; type: functional, organism-based; summary of the method: as §4
Candida albicans [18] = test: Inhibition of beta-1.6-glucan synthesis in Candida albicans ATCC 90028 assessed as [14C] glucose incorporation at 0.063 ug/ml after 3 hrs; type: functional, organism-based; summary of the method: as §4
Candida albicans [19] = test: Antifungal activity against Candida albicans ATCC 90028 assessed as degradation of mannan layer of the cell wall at 1 ug/ml after 6 hrs using fluorescein-conjugated concanavalin A stain by fluorescent microscopy; type: functional, organism-based
Summary of the method: (§5)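 Budding yeast at 1 × 10³ cells/ml exposed to drug in MOPS-buffered RPMI for 6 h with shaking (legend gives 30°C). Cells fixed in 3% glutaraldehyde/0.1 M phosphate for 2 h. For mannan: stained 30 min with 10 μg/ml fluorescein–concanavalin A, fluorescence microscopy. For TEM: 2% OsO4 postfix, Spurr's resin, uranyl acetate/lead citrate stained sections.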

Candida albicans [20] = test: Antifungal activity against Candida albicans ATCC 90028 assessed as degradation of mannan layer of the cell wall at >0.25 ug/ml after 6 hrs using fluorescein-conjugated concanavalin A stain by fluorescent microscopy; type: functional, organism-based; summary of the method: as §5
Candida albicans [21] = test: Antifungal activity against Candida albicans ATCC 90028 assessed as inhibition of adherence of fungal cell to human A549 cells; type: functional, organism-based
Summary of the method: (§6)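 Yeast pretreated with drug in MOPS-buffered RPMI at 30°C overnight without shaking. 100 or 200 cells in DPBS overlaid on confluent A549 monolayers (DMEM/10% FBS), 45 min at 37°C, 5% CO2. Washed, covered with SDA, colonies counted after 48 h at 30°C. Percent reduction of adherence; triplicate, mean ± SD.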

Nakaseomyces glabratus [22] = test: Antifungal activity against Candida glabrata ATCC 48435 assessed as inhibition of adherence of fungal cell to human A549 cells; type: functional, organism-based; summary of the method: as §6
Pichia kudriavzevii [23] = test: Antifungal activity against Candida krusei ATCC 44507 assessed as inhibition of adherence of fungal cell to human A549 cells; type: functional, organism-based; summary of the method: as §6
Candida albicans [24] = test: Antifungal activity against Candida albicans ATCC 90028 assessed as inhibition of hyphal elongation at 0.25 ug/ml in Lee's medium using crystal violet stain by light microscopy; type: functional, organism-based
Candida albicans [25] = test: Antifungal activity against Candida albicans ATCC 90028 assessed as inhibition of hyphal elongation at 0.25 ug/ml in HFM-7 medium using crystal violet stain by light microscopy; type: functional, organism-based
Candida albicans [26] = test: Antifungal activity against Candida albicans ATCC 90028 assessed as inhibition of hyphal elongation at 0.25 ug/ml in Spider medium using crystal violet stain by light microscopy; type: functional, organism-based
Candida albicans [27] = test: Antifungal activity against Candida albicans ATCC 90028 infected in reconstituted human vaginal epithelium tissue assessed as inhibition of fungal cell invasion in to the tissue at 0.25 ug/ml using […] and methylene blue stain by light microscopy; type: functional, organism-based
Summary of the method: (§7)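 RHVE (A431 keratinocytes) infected with 2 × 10⁶ ATCC 90028 cells that had been pretreated with drug. Drug also added to the maintenance medium. After 24 h at 37°C, 5% CO2, tissue fixed in formaldehyde; semithin sections stained with […]/methylene blue and examined by light microscopy.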

Candida albicans [28] = test: Antifungal activity against Candida albicans ATCC 90028 infected in reconstituted human vaginal epithelium tissue assessed as inhibition of fungal cell invasion in to the tissue at 1 ug/ml using […] and methylene blue stain by light microscopy; type: functional, organism-based; summary of the method: as §7
Saccharomyces cerevisiae [29] = test: Antifungal activity against Saccharomyces cerevisiae AY-10c expressing ScKRE6 gene by microdilution method; type: functional
Saccharomyces cerevisiae [30] = test: Antifungal activity against Saccharomyces cerevisiae CY-1a expressing ScKRE6 gene by microdilution method; type: functional
Saccharomyces cerevisiae [31] = test: Antifungal activity against Saccharomyces cerevisiae CY-3a expressing ScKRE6-CaSKN2 gene by microdilution method; type: functional
Saccharomyces cerevisiae [32] = test: Antifungal activity against Saccharomyces cerevisiae CY-4a expressing ScKRE6-CaKRE6 gene by microdilution method; type: functional
Saccharomyces cerevisiae [33] = test: Antifungal activity against Saccharomyces cerevisiae CY-5a expressing ScKRE6-CaSKN1 gene by microdilution method; type: functional
Candida albicans [34] = test: Antifungal activity against Candida albicans ATCC 90028 infected in Slc::ddY mouse assessed as survival rate at 10 mg/kg, po tid administered 1 hr post infection for 1 day measured on day 30; conditions: ATCC 90028, po
Candida albicans [35] = test: Antifungal activity against Candida albicans ATCC 90028 assessed as absence of outer layer of the cell wall at 1 ug/ml after 6 hrs by TEM; type: functional, organism-based; summary of the method: as §5

| Compound | MIC (Candida albicans [1]) [µg/mL] | MIC (Candida albicans [2]) [µg/mL] | MIC (Nakaseomyces glabratus [3]) [µg/mL] | MIC (Pichia kudriavzevii [4]) [µg/mL] | MIC (Candida albicans [5]) [µg/mL] | MIC (Candida albicans [6]) [µg/mL] | MIC (Candida albicans [7]) [µg/mL] | MIC (Candida albicans [8]) [µg/mL] | MIC (Candida albicans [9]) [µg/mL] | MIC (Candida albicans [10]) [µg/mL] | MIC (Saccharomyces cerevisiae [29]) [µg/mL] | MIC (Saccharomyces cerevisiae [30]) [µg/mL] | MIC (Saccharomyces cerevisiae [31]) [µg/mL] | MIC (Saccharomyces cerevisiae [32]) [µg/mL] | MIC (Saccharomyces cerevisiae [33]) [µg/mL] | also measured |
| --- | --- | --- | --- | --- | --- | --- | --- | --- | --- | --- | --- | --- | --- | --- | --- | --- |
| Cc1c(-c2ccccc2)c(N2CC[C@H](N(C)C)C2)n2c(nc3ncccc32)c1C#N | > 32 | > 32 | 0.125 (≈ 0.315 µM) | 0.5 (≈ 1.26 µM) | > 16 | > 16 | 4 (≈ 10.1 µM) | 16 (≈ 40.4 µM) | 0.125 (≈ 0.315 µM) | 0.125 (≈ 0.315 µM) | 0.25 (≈ 0.631 µM) | 0.5 (≈ 1.26 µM) | 0.25 (≈ 0.631 µM) | 0.25 (≈ 0.631 µM) | 0.25 (≈ 0.631 µM) | Cmax [11]: 710 ng/mL; half-life [12]: 4.4 h; survival at 3.3 mg/kg (Nakaseomyces glabratus [13]): 90%; survival at 10 mg/kg (Nakaseomyces glabratus [14]): 100%; inhibition (Candida albicans [15]): Active; inhibition (Nakaseomyces glabratus [16]): Active; inhibition (Pichia kudriavzevii [17]): Active; inhibition (Candida albicans [18]): Active; Activity (Candida albicans [19]): Active; Activity (Candida albicans [20]): Active; Activity (Candida albicans [21]): Active; Activity (Nakaseomyces glabratus [22]): Active; Activity (Pichia kudriavzevii [23]): Active; Activity (Candida albicans [24]): Active; Activity (Candida albicans [25]): Active; Activity (Candida albicans [26]): Active; Activity (Candida albicans [27]): Active; Activity (Candida albicans [28]): Active; survival at 10 mg/kg (Candida albicans [34]): 50% |
| Cc1c(-c2ccccc2)c(N2CC[C@H](N(C)C)C2)n2c(nc3ccccc32)c1C#N | > 32 | > 32 | 0.016 (≈ 0.0405 µM) | 0.25 (≈ 0.632 µM) | > 16 | > 16 | 2 (≈ 5.06 µM) | 16 (≈ 40.5 µM) | 0.125 (≈ 0.316 µM) | 0.063 (≈ 0.159 µM) | 0.125 (≈ 0.316 µM) | 0.125 (≈ 0.316 µM) | 0.125 (≈ 0.316 µM) | 0.125 (≈ 0.316 µM) | 0.25 (≈ 0.632 µM) | Activity (Candida albicans [35]): Active |
| CCc1c(C)c(C#N)c2nc3ccccc3n2c1NCCN(CC)CC | 8 (≈ 22.9 µM) | 16 (≈ 45.8 µM) | 1 (≈ 2.86 µM) | 16 (≈ 45.8 µM) | – | – | – | – | – | – | 8 (≈ 22.9 µM) | 8 (≈ 22.9 µM) | 8 (≈ 22.9 µM) | 16 (≈ 45.8 µM) | 16 (≈ 45.8 µM) | – |
